Results on 7 compounds are retold here after ChEMBL document CHEMBL3259662 (ACS Med Chem Lett, 2014).

In data set [1] the test system is KB. As to the kind of experiment: Cytotoxicity against human KB cells assessed as cell viability after 48 hrs by neutral red uptake assay. The data set is classed as cell-based. The procedure, abridged: (§1)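 Neutral red uptake assay in human cancer lines SK-MEL, KB, BT-549 and SK-OV-3 and in noncancerous mammalian kidney cells VERO and LLC-PK1. The highest tested concentration was 10 μg/mL.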

Data set [2] has as its system Candida albicans. In words: Antifungal activity against Candida albicans by CLSI method. The data set is classed as functional, organism-based.
Data set [3] in a line: Selectivity index, ratio of cytotoxicity for human BT549 cells to IC50 for Cryptococcus neoformans ATCC 90113. The data set is classed as toxicity, cell-based, BT-549. The conditions noted are these: read-out: Selectivity Index.
Data set [4] has as its system SK-OV-3. In words: Cytotoxicity against human SKOV3 cells assessed as cell viability after 48 hrs by neutral red uptake assay. It is filed as cell-based. The conditions noted are these: sk-ov-3, 48 h. The method in brief: as §1
For data set [5], the system named is Nakaseomyces glabratus. In words: Antifungal activity against Candida glabrata by CLSI method. It is filed as functional, organism-based.
Data set [6] has as its system Cryptococcus neoformans. As to the kind of experiment: Antifungal activity against Cryptococcus neoformans ATCC 90113 after 70 to 74 hrs by CLSI method. The data set is classed as functional, organism-based. The conditions noted are these: for IC50 / MIC: Cryptococcus neoformans, ATCC 90113. The method in brief: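 Growth inhibition of C. neoformans per the CLSI protocol. […] MIC is the lowest test concentration with no detectable growth. MFC is the lowest concentration killing 100% of the organism.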

A short description of data set [7]: Retention time of the compound by reverse phase HPLC analysis. It is filed as physicochemical. The procedure, abridged: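 Reverse-phase HPLC on a C-18 column (25 cm × 4.6 mm, 5 μM) at 1 mL/min over 40 min. The gradient ran 85−5% with A = 0.1% TFA in H2O and B = 0.1% TFA in CH3CN. Detection was at 220 nm.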
The subject of data set [8] is Vero. In words: Cytotoxicity against African green monkey Vero cells assessed as cell viability after 48 hrs by neutral red uptake assay. The conditions noted are these: chlorocebus sabaeus. It is filed as cell-based. The method in brief:
as §1

Data set [9] in a line: Selectivity index, ratio of cytotoxicity for human SKOV3 cells to IC50 for Cryptococcus neoformans ATCC 90113. To be noted: read-out: Selectivity Index. It is filed as toxicity, cell-based, SK-OV-3.
Data set [10] concerns BT-549. As to the kind of experiment: Cytotoxicity against human BT549 cells assessed as cell viability after 48 hrs by neutral red uptake assay. It is filed as cell-based. To be noted: bt-549, 48 h. The method in brief: as §1
Data set [11] can be described thus: Selectivity index, ratio of cytotoxicity for African green monkey Vero cells to IC50 for Cryptococcus neoformans ATCC 90113. It is filed as toxicity, cell-based. To be noted: read-out: Selectivity Index.
The subject of data set [12] is Aspergillus fumigatus. As to the kind of experiment: Antifungal activity against Aspergillus fumigatus by CLSI method. It is filed as functional, organism-based.
In data set [13] the test system is Pichia kudriavzevii. As to the kind of experiment: Antifungal activity against Candida krusei by CLSI method. It is filed as functional, organism-based.
The nature of data set [14]: Selectivity index, ratio of cytotoxicity for human SK-MEL cells to IC50 for Cryptococcus neoformans ATCC 90113. It is filed as toxicity, cell-based. To be noted: read-out: Selectivity Index.
Data set [15] in a line: Selectivity index, ratio of cytotoxicity for human KB cells to IC50 for Cryptococcus neoformans ATCC 90113. It is filed as toxicity, cell-based. To be noted: read-out: Selectivity Index.
In data set [16] the test system is SK-MEL. In words: Cytotoxicity against human SK-MEL cells assessed as cell viability after 48 hrs by neutral red uptake assay. It is filed as cell-based. The procedure, abridged: as §1
Data set [17] has as its system Escherichia coli. In words: Antibacterial activity against Escherichia coli ATCC 35218 after 16 to 20 hrs by CLSI method. The data set is classed as functional, organism-based.
A short description of data set [18]: Selectivity index, ratio of cytotoxicity for pig LLC-PK1 cells to IC50 for Cryptococcus neoformans ATCC 90113. It is filed as toxicity, cell-based. To be noted: read-out: Selectivity Index.
Data set [19] deals with LLC-PK1. As to the kind of experiment: Cytotoxicity against pig LLC-PK1 cells assessed as cell viability after 48 hrs by neutral red uptake assay. The conditions noted are these: llc-pk1, 48 h. The data set is classed as cell-based, Sus scrofa. The method in brief:
as §1

Converted amounts (≈) assume the structure as drawn. The source made the active and inactive calls. The calls are words filed in the database; no cut-off is given here.

Consider `COc1ccc(-c2nc(C[C@H](NC(=O)[C@H](CCCNC(=N)N)NC(=O)OC(C)(C)C)C(=O)N[C@@H](CCCNC(=N)N)C(=O)NCc3ccccc3)c[nH]2)cc1`, for which the Activity in data set [1], in [4], in data set [8], in data set [10], in data set [16] and in [19] was over 10 µg/mL each time. Besides, the result in [2], in data set [5], in data set [12], in data set [13] and in data set [17] was inactive. For the same compound, the selectivity ratio in [3], in data set [9], in data set [11], in [14], in data set [15] and in data set [18] was over 14.7 throughout. The MFC100 in data set [6] came to 5 µg/mL (≈ 6.55 µM). The IC50 (as a rule, the concentration that gives 50% inhibition) in [6] was 0.68 µg/mL (≈ 0.891 µM). Moreover, in data set [6], it took 2.5 µg/mL (≈ 3.28 µM) to inhibit growth (MIC). The Retention_time in data set [7] stood at 18.93 min.
With `COC(=O)[C@H](CCCNC(=N)N)NC(=O)[C@H](Cc1c[nH]c(-c2ccc(OC)cc2)n1)NC(=O)[C@@H](N)CCCNC(=N)N`, the Activity in data set [1], in [4], in data set [8], in [10], in [16] and in data set [19] was over 10 µg/mL each time. For the same compound, the outcome in data set [2], in data set [5], in data set [12], in data set [13] and in data set [17] was inactive. In addition, the selectivity ratio in data set [3], in [9], in data set [11], in data set [14], in [15] and in data set [18] was over 2.5 each time. In data set [6], this compound displayed an MFC100 of 5 µg/mL (≈ 8.51 µM). Moreover, the IC50 in data set [6] was determined as 3.93 µg/mL (≈ 6.69 µM). Moreover, the MIC – broadly, the least concentration at which growth counts as inhibited – in data set [6] amounted to 5 µg/mL (≈ 8.51 µM).
Turning to `C[C@@H]1[C@H](O)[C@@H](C)/C=C/C=C/C=C/C=C/C=C/C=C/C=C/[C@H](O[C@@H]2O[C@H](C)[C@@H](O)[C@H](N)[C@@H]2O)C[C@@H]2O[C@](O)(C[C@@H](O)C[C@@H](O)[C@H](O)CC[C@@H](O)C[C@@H](O)CC(=O)O[C@H]1C)C[C@H](O)[C@H]2C(=O)O` [AMPHOTERICIN B], in data set [6], the MFC100 turned out to be 1.25 µg/mL (≈ 1.35 µM) and the MIC is 1.25 µg/mL (≈ 1.35 µM).
`N=C(N)NCCC[C@H](NC(=O)[C@H](Cc1c[nH]c(-c2ccccc2)n1)NC(=O)[C@@H](N)CCCNC(=N)N)C(=O)NCc1ccccc1`: the Activity in data set [1], in data set [4], in data set [8], in data set [10], in data set [16] and in data set [19] was over 10 µg/mL in each case. Further, the outcome in data set [2], in [5], in data set [12], in data set [13] and in data set [17] was inactive. Moreover, the selectivity ratio in data set [3], in [9], in [11], in [14], in [15] and in [18] was over 13.7 throughout. This compound came in with an MFC100 in data set [6] of 1.25 µg/mL (≈ 1.98 µM). Further, the IC50 in data set [6] is 0.73 µg/mL (≈ 1.15 µM). The compound also displayed an MIC in [6] of 1.25 µg/mL (≈ 1.98 µM).
On to `Cc1ccc(-c2nc(C[C@H](NC(=O)[C@@H](N)CCCNC(=N)N)C(=O)N[C@@H](CCCNC(=N)N)C(=O)NCc3ccccc3)c[nH]2)cc1`, for which the Activity in data set [1], in data set [4], in data set [8], in data set [10], in data set [16] and in data set [19] was over 10 µg/mL in each case. For the same compound, the result in data set [2], in data set [5], in [12], in [13] and in [17] was inactive. Also, the selectivity ratio in data set [3], in [9], in data set [11], in data set [14], in [15] and in [18] was over 28.6 each time. This compound displayed an MFC100 in [6] of 10 µg/mL (≈ 15.5 µM). Half-maximal inhibition in [6] (IC50) was put at 0.35 µg/mL (≈ 0.541 µM). In data set [6], the MIC turned out to be 0.63 µg/mL (≈ 0.974 µM).
`COC(=O)[C@H](CCCNC(=N)N)NC(=O)[C@H](Cc1c[nH]c(-c2ccc(-c3ccccc3)cc2)n1)NC(=O)[C@@H](N)CCCNC(=N)N`: the Activity in data set [1], in data set [4], in data set [8], in data set [10], in [16] and in data set [19] was over 10 µg/mL in each case. For the same compound, the result in [2], in data set [5], in [12], in data set [13] and in [17] was inactive. The selectivity ratio in data set [3], in data set [9], in data set [11], in data set [14], in [15] and in data set [18] was over 16.9 throughout. In addition, the MFC100 in [6] is 1.25 µg/mL (≈ 1.97 µM). Further, in data set [6], 0.59 µg/mL (≈ 0.931 µM) corresponded to half-maximal inhibition (IC50). For the same compound, the MIC in data set [6] amounted to 1.25 µg/mL (≈ 1.97 µM).
With `COC(=O)[C@H](CCCNC(=N)N)NC(=O)[C@H](Cc1c[nH]c(-c2ccc(C(C)(C)C)cc2)n1)NC(=O)[C@@H](N)CCCNC(=N)N`, the Activity in [1], in [4], in data set [8], in data set [10], in data set [16] and in [19] was over 10 µg/mL throughout. Also, the outcome in data set [2], in data set [5], in data set [12], in [13] and in [17] was inactive. The selectivity ratio in data set [3], in data set [9], in data set [11], in [14], in [15] and in data set [18] was over 16.3 throughout. Moreover, in data set [6], the MFC100 is 1.25 µg/mL (≈ 2.04 µM). This compound also yielded an IC50 in data set [6] of 0.61 µg/mL (≈ 0.994 µM). Also, the MIC in data set [6] was 1.25 µg/mL (≈ 2.04 µM).
